# Experimental data pooled from the literature.
# Lines come from different studies, so protocols differ.
# Target: Ephrin type-B receptor 3 (EPHB3, Homo sapiens, UniProt P54753)
SMILES,test,conditions,endpoint,result
CN(C)C(=O)Cn1cc(-c2nc(C3(c4ccc(-c5cnc(N)nc5)cc4)CC3)no2)cn1,"cell-free assay, competition with immobilised ligand",1 µM,remaining binding,95%
Cn1cncc1C1=CN(c2ncnc3[nH]cnc23)CCS1,"enzyme activity, inhibitor, radiometric",50 nM,inhibition,12.8%
CN1CCN(c2cnc3c(C4CCN(C(=O)c5ccc(OC(F)(F)F)cc5N)CC4)ncnc3c2)CC1,"cell-free assay, competition with immobilised ligand",1 µM,remaining binding,100%
O=C1Nc2ccc(Cl)cc2C1=Cc1cc(Cl)c(O)c(Cl)c1,cell-free assay,0.5 µM,remaining signal,91%
CO[C@@H](C)c1c(Nc2ccc([C@H](N(C)C(=O)C3CCS(=O)(=O)CC3)C(F)(F)F)cc2)cnc2cc(Cl)nn12,"cell-free assay, competition with immobilised ligand",1 µM,remaining binding,100%
COc1cc(Cl)c(C(=O)N[C@@H](CN[C@H]2CC[C@@H](N)CC2)Cc2ccc(C#N)cc2)cc1-c1ccc(CN[C@H](C)c2ccc(C)cc2)o1,"enzyme activity, inhibitor",1 µM,remaining activity,97%
COc1cc2ncnc(Nc3ccc(F)c(Cl)c3)c2cc1OCCCN1CCOCC1,cell-free assay,0.5 µM,remaining signal,57.5%
Cc1nc(C2CCN(C(=O)c3ccc(OC(F)(F)F)cc3N)CC2)c2ncc(N3CCN(C)CC3)cc2n1,"cell-free assay, competition with immobilised ligand",1 µM,remaining binding,100%
COc1cc(/C=C/C(=O)CC(=O)/C=C/c2ccc(O)c(OC)c2)ccc1O,"enzyme activity, inhibitor",1 µM,activity vs control,93%
COc1cc(Nc2cnc(C#N)c(O[C@H](C)CN(C)C)n2)ncc1-c1cnn(C)c1,"enzyme activity, inhibitor, radiometric",10 µM,remaining activity,23%
CCN(CC)CCNC(=O)c1c(C)[nH]c(/C=C2\C(=O)Nc3ccc(F)cc32)c1C,"enzyme activity, inhibitor",0.3 µM,inhibition,-5%
O=C(Nc1cnn(-c2csc(C(=O)NC3COC3)c2)c1)Nc1c(F)cccc1Cl,"enzyme activity, inhibitor",5 µM,remaining activity,96.5%
CC(C)(C)c1nc2c(s1)c1nc(N)ncc1c1ccc(NS(=O)(=O)c3c(F)cccc3F)c(F)c12,"enzyme activity, inhibitor, radiometric",1 µM,remaining activity,93%
CCCOc1ccc([C@H]2[C@H](C(=O)O)[C@@H](c3ccc4c(c3)OCO4)CN2CC(=O)Nc2c(CC)cccc2CC)cc1,"cell-free assay, competition with immobilised ligand",1 µM,remaining binding,97%
CCN(CC)c1ccc(C2=NNC(=O)CC2C)cc1[N+](=O)[O-] (centres unmarked),"enzyme activity, inhibitor",10 µM,remaining activity,102%
Nc1nc(NC2CCCCC2)sc1C(=O)c1ccccc1,"enzyme activity, inhibitor",10 µM,remaining activity,88%
FC(F)c1nc2ccccc2n1-c1nc(N2CCOCC2)nc(N2CCOCC2)n1,"enzyme activity, inhibitor",10 µM,remaining activity,113%
COc1cc2ncnc(Nc3ccc(Oc4ccccc4)cc3C)c2cc1OC,"enzyme activity, inhibitor",1 µM,inhibition,1%
CN([C@@H]1CCc2c(CC(=O)O)c3ccccc3n2C1)S(=O)(=O)c1ccc(F)cc1,"cell-free assay, competition with immobilised ligand",1 µM,remaining binding,88%
CN(c1ncccc1CNc1nc(Nc2ccc3c(c2)CC(=O)N3)ncc1C(F)(F)F)S(C)(=O)=O,"enzyme activity, inhibitor",1 µM,inhibition,41%
